Test results taken from ChEMBL document CHEMBL3124806, “Imidazopyridine-fused [1,3]-diazepinones: synthesis and antiproliferative activity” (Eur J Med Chem, 2014).

Assays:
KM12 = assay: Cytotoxicity against human KM12 cells assessed as cell growth at 10 uM after 48 hrs by SRB assay relative to untreated control; format: functional; conditions: KM12, 48 h, read-out: Activity
Method in brief: (§1)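 NCI-60 panel screen at a single concentration of 10 μM with 48 h incubation. Cell density measured by sulforhodamine B protein-binding dye and read spectrophotometrically. Growth expressed as percent of untreated control cells.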

DU-145 = assay: Cytotoxicity against human DU145 cells assessed as cell growth at 10 uM after 48 hrs by SRB assay relative to untreated control; format: functional; conditions: DU-145, 48 h, read-out: Activity; method in brief: as §1
SW-620 = assay: Cytotoxicity against human SW620 cells assessed as cell growth at 10 uM after 48 hrs by SRB assay relative to untreated control; format: functional; conditions: SW-620, 48 h, read-out: Activity
Method in brief: (§2)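 NCI-60 single-dose screen. Compounds were added to the cultures at 10 μM and incubated for 48 h. The end point was sulforhodamine B protein staining read spectrophotometrically. Growth is reported as percent of untreated control cells.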

U-251 = assay: Cytotoxicity against human U251 cells assessed as cell growth at 10 uM after 48 hrs by SRB assay relative to untreated control; format: functional; conditions: U-251, 48 h, read-out: Activity; method in brief: as §2
SF-268 = assay: Cytotoxicity against human SF268 cells assessed as cell growth at 10 uM after 48 hrs by SRB assay relative to untreated control; format: functional; conditions: SF-268, 48 h, read-out: Activity
Method in brief: (§3)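 NCI-60 one-dose screen: each agent added at 10 µM, cultures incubated 48 h. Endpoint by sulforhodamine B protein-binding dye read spectrophotometrically; growth expressed as percent of untreated control cells.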

SR = assay: Cytotoxicity against human SR cells assessed as cell growth at 10 uM after 48 hrs by SRB assay relative to untreated control; format: functional; conditions: read-out: Activity; method in brief: as §2
Malme-3M = assay: Cytotoxicity against human MALME-3M cells assessed as cell growth at 10 uM after 48 hrs by SRB assay relative to untreated control; format: functional; conditions: read-out: Activity; method in brief: as §1
MCF7 = assay: Cytotoxicity against human MCF7 cells assessed as cell growth at 10 uM after 48 hrs by SRB assay relative to untreated control; format: functional; conditions: MCF7, 48 h, read-out: Activity; method in brief: as §1
HL-60(TB) = assay: Cytotoxicity against human HL-60(TB) cells assessed as cell growth at 10 uM after 48 hrs by SRB assay relative to untreated control; format: functional; conditions: HL-60, 48 h, read-out: Activity
Method in brief: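 NCI-60 human tumour cell line panel; a single 10 µM concentration was added to the cultures and incubated 48 h. Endpoint was sulforhodamine B protein-binding dye read spectrophotometrically, with growth reported as percent of untreated control cells.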

RPMI-8226 = assay: Cytotoxicity against human RPMI8226 cells assessed as cell growth at 10 uM after 48 hrs by SRB assay relative to untreated control; format: functional; conditions: RPMI-8226, 48 h, read-out: Activity; method in brief: as §3
SNB-75 = assay: Cytotoxicity against human SNB75 cells assessed as cell growth at 10 uM after 48 hrs by SRB assay relative to untreated control; format: functional; conditions: SNB-75, 48 h, read-out: Activity; method in brief: as §2
PC-3 = assay: Cytotoxicity against human PC3 cells assessed as cell growth at 10 uM after 48 hrs by SRB assay relative to untreated control; format: functional; conditions: PC-3, 48 h, read-out: Activity; method in brief: as §3
UACC-62 = assay: Cytotoxicity against human UACC62 cells assessed as cell growth at 10 uM after 48 hrs by SRB assay relative to untreated control; format: functional; conditions: UACC-62, 48 h, read-out: Activity; method in brief: as §2
MOLT-4 = assay: Cytotoxicity against human MOLT4 cells assessed as cell growth at 10 uM after 48 hrs by SRB assay relative to untreated control; format: functional; conditions: MOLT-4, 48 h, read-out: Activity; method in brief: as §3
SF-295 = assay: Cytotoxicity against human SF295 cells assessed as cell growth at 10 uM after 48 hrs by SRB assay relative to untreated control; format: functional; conditions: SF-295, 48 h, read-out: Activity; method in brief: as §3
LOX IMVI = assay: Cytotoxicity against human LOXIMVI cells assessed as cell growth at 10 uM after 48 hrs by SRB assay relative to untreated control; format: functional; conditions: read-out: Activity; method in brief: as §1
MDA-MB-435 = assay: Cytotoxicity against human MDA-MB-435 cells assessed as cell growth at 10 uM after 48 hrs by SRB assay relative to untreated control; format: functional; conditions: MDA-MB-435, 48 h, read-out: Activity; method in brief: as §3
MDA-MB-468 = assay: Cytotoxicity against human MDA-MB-468 cells assessed as cell growth at 10 uM after 48 hrs by SRB assay relative to untreated control; format: functional; conditions: MDA-MB-468, 48 h, read-out: Activity; method in brief: as §3
TK-10 = assay: Cytotoxicity against human TK10 cells assessed as cell growth at 10 uM after 48 hrs by SRB assay relative to untreated control; format: functional; conditions: TK-10, 48 h, read-out: Activity; method in brief: as §2
HOP-62 = assay: Cytotoxicity against human HOP62 cells assessed as cell growth at 10 uM after 48 hrs by SRB assay relative to untreated control; format: functional; conditions: HOP-62, 48 h, read-out: Activity; method in brief: as §1
HCT-116 = assay: Cytotoxicity against human HCT116 cells assessed as cell growth at 10 uM after 48 hrs by SRB assay relative to untreated control; format: functional; conditions: HCT-116, 48 h, read-out: Activity; method in brief: as §1
A498 = assay: Cytotoxicity against human A498 cells assessed as cell growth at 10 uM after 48 hrs by SRB assay relative to untreated control; format: functional; conditions: A498, 48 h, read-out: Activity; method in brief: as §1
NCI-H23 = assay: Cytotoxicity against human NCI-H23 cells assessed as cell growth at 10 uM after 48 hrs by SRB assay relative to untreated control; format: functional; conditions: NCI-H23, 48 h, read-out: Activity; method in brief: as §3
K562 = assay: Cytotoxicity against human K562 cells assessed as cell growth at 10 uM after 48 hrs by SRB assay relative to untreated control; format: functional; conditions: K562, 48 h, read-out: Activity; method in brief: as §1
A549 = assay: Cytotoxicity against human A549 cells assessed as cell growth at 10 uM after 48 hrs by SRB assay relative to untreated control; format: functional; conditions: A549, 48 h, read-out: Activity; method in brief: as §1
IGROV-1 = assay: Cytotoxicity against human IGROV1 cells assessed as cell growth at 10 uM after 48 hrs by SRB assay relative to untreated control; format: functional; conditions: IGROV-1, 48 h, read-out: Activity; method in brief: as §1
786-0 = assay: Cytotoxicity against human […] cells assessed as cell growth at 10 uM after 48 hrs by SRB assay relative to untreated control; format: functional; conditions: 786-0, 48 h, read-out: Activity; method in brief: as §1
Ovis aries = species on record: Ovis aries; assay: Inhibition of sheep brain tubulin polymerization at 100 uM after 40 mins by DAPI staining-based fluorescence assay
Method in brief: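 Microtubular protein was purified from sheep brain by two assembly/disassembly cycles (37 °C/0 °C) in MES buffer (100 mM MES pH 6.6, 1 mM EGTA, 0.5 mM MgCl₂). Compound in DMSO was added to 10 µM tubulin with 10 µM DAPI and incubated 40 min at RT. GTP (1 mM) was then added, and assembly was followed by DAPI fluorescence at 37 °C.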

| Structure (SMILES) | growth at 10 µM (KM12) [%] | growth at 10 µM (DU-145) [%] | growth at 10 µM (SW-620) [%] | growth at 10 µM (U-251) [%] | growth at 10 µM (SF-268) [%] | growth at 10 µM (SR) [%] | growth at 10 µM (Malme-3M) [%] | growth at 10 µM (MCF7) [%] | growth at 10 µM (RPMI-8226) [%] | growth at 10 µM (SNB-75) [%] | growth at 10 µM (PC-3) [%] | growth at 10 µM (UACC-62) [%] | growth at 10 µM (MOLT-4) [%] | growth at 10 µM (SF-295) [%] | growth at 10 µM (LOX IMVI) [%] | growth at 10 µM (MDA-MB-435) [%] | growth at 10 µM (MDA-MB-468) [%] | growth at 10 µM (TK-10) [%] | growth at 10 µM (HOP-62) [%] | growth at 10 µM (HCT-116) [%] | also measured |
| --- | --- | --- | --- | --- | --- | --- | --- | --- | --- | --- | --- | --- | --- | --- | --- | --- | --- | --- | --- | --- | --- |
| O=C1Nc2nc3ccccn3c2C(=O)[C@H](Cc2ccccc2)N1 | 100 | 104 | 101 | 93.2 | 101 | 107 | 93.2 | 95.7 | 105 | 79.1 | 95.2 | 104 | 110 | 105 | 93.5 | 96.4 | 98.4 | 99.8 | 97.2 | 92.3 | growth at 10 µM (HL-60(TB)): 116%; growth at 10 µM (A498): 94%; growth at 10 µM (NCI-H23): 101%; growth at 10 µM (K562): 106%; growth at 10 µM (A549): 98.6%; growth at 10 µM (IGROV-1): 109%; growth at 10 µM (786-0): 99.2% |
| C[C@@H]1NC(c2ccc(Br)cc2)=Nc2nc3ccccn3c2C1=O | 29.6 | 87.7 | 38 | 54 | 83.4 | 30 | 51.8 | 20.9 | 94 | 50.2 | 63.2 | 49.2 | 57.5 | 40.9 | 52.4 | -13 | -0.5 | 110 | 55.8 | 29.2 | inhibition (Ovis aries): 8%; growth at 10 µM (A498): 69.9%; growth at 10 µM (NCI-H23): 53.7%; growth at 10 µM (K562): 24.3%; growth at 10 µM (A549): 54.7%; growth at 10 µM (IGROV-1): 43.1%; growth at 10 µM (786-0): 83.1% |
| Cc1ccc(C2=Nc3nc4ccccn4c3C(=O)[C@@H]3CCCN23)cc1 | 98.6 | 97.4 | 101 | 99.1 | 88 | 88.5 | 102 | 89 | 105 | 90 | 81.9 | 101 | 92.4 | 96.7 | 87.4 | 91.1 | 94.8 | 110 | 82.9 | 94 | growth at 10 µM (HL-60(TB)): 125%; growth at 10 µM (A498): 68.5%; growth at 10 µM (NCI-H23): 92%; growth at 10 µM (K562): 104%; growth at 10 µM (A549): 92.7%; growth at 10 µM (IGROV-1): 99.7%; growth at 10 µM (786-0): 98.1% |
